Residues, ends and D or L forms follow the SMILES beside them. *: point of attachment. X1 = [N-]=[N+]=NCCOCCOCCOCCOCC(=O)*
Key:
[1] = system: E-selectin on HUVEC cells; assay type: cell-based, human; conditions: 10 μM in HKR pH 7.4, 30 min; 10 ng/mL TNFα for 12 h; heparin/HKR washes
Outline: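 Human umbilical vein endothelial cells (HUVEC) were cultured as two parallel sets, with or without TNFα, to induce E‑selectin overexpression. Both sets were incubated for 30 min with 10 μM rhodamine‑labelled peptide/[60]fullerene conjugate (binding peptide or non‑binding control sequence). Cells were then washed thoroughly with heparin and HKR buffer and imaged by live‑cell confocal microscopy.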

E-selectin = target: T1, E-selectin (Homo sapiens, UniProt P16581); test: SPR direct binding to E-selectin-functionalized sensor chip
T1 sequence (P16581 22-610): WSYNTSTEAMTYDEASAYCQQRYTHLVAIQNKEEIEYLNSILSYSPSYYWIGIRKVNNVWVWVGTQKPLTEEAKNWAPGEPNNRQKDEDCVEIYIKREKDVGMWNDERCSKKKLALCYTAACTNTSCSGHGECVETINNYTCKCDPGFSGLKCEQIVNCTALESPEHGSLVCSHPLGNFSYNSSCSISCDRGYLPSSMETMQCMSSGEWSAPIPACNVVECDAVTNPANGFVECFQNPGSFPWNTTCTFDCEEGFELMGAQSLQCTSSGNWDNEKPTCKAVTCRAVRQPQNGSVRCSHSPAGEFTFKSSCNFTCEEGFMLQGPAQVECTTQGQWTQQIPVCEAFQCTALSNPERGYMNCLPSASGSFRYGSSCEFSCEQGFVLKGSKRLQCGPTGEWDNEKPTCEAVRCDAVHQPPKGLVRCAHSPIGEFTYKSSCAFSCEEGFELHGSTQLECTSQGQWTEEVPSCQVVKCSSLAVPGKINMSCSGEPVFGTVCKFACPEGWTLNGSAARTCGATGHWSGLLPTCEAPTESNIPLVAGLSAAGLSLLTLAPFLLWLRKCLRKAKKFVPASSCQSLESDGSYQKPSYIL

[2] = Water solubility of peptides; assay type: physicochemical; conditions: after HPLC purification; qualitative

Compound	Kd (E-selectin)	water solubility [2]	further results
C60-(ISELRSE)12 [FC]			cell fluorescence, TNFα-treated HUVEC cells, confocal microscopy [1]: residual fluorescence
CC[C@H](C)[C@H](NC(=O)COCCOCCOCCOCCN=[N+]=[N-])C(=O)N[C@@H](CCC(=O)O)C(=O)N[C@@H](CC(C)C)C(=O)N[C@@H](CC(C)C)C(=O)N[C@@H](CCC(N)=O)C(=O)N[C@@H](C)C(=O)N[C@@H](CCCNC(=N)N)C(N)=O [P2, N3‐(PEG)4‐IELLQAR] (X1-IELLQAR-NH2)	2950 µM	excellent purity and water solubility	
C60-(IELLQARK)12 [F1]			dissociation behaviour in SPR sensorgrams (E-selectin; (12.5-0.78) μM, t>240 s, initial fast then extremely slow dissociation phase): two‐phase dissociation process; affinity increase relative to its monomeric counterpart (E-selectin; F1 vs monomeric peptide, E-selectin SPR): up to 3 orders of magnitude; affinity enhancement (β) factor (E-selectin; multivalent effect of F1, twelve peptide units, SI section 6.5, eq. 3): 71
CC[C@H](C)[C@H](N)C(=O)N[C@@H](CCC(=O)O)C(=O)N[C@@H](CC(C)C)C(=O)N[C@@H](CC(C)C)C(=O)N[C@@H](CCC(N)=O)C(=O)N[C@@H](C)C(=O)N[C@@H](CCCNC(=N)N)C(=O)N[C@@H](CCCCNC(=O)COCCOCCOCCOCCN=[N+]=[N-])C(N)=O [P1, IELLQARK‐(PEG)4‐N3] (H-IELLQARK(X1)-NH2)	51.6 µM	excellent purity and water solubility	

From PMC9826239 (Angewandte Chemie (International Ed. in English), 2022)
